# Assay results taken from ChEMBL document CHEMBL4477209, “Indole-2-carboxamide-based MmpL3 Inhibitors Show Exceptional Antitubercular Activity in an Animal Model of Tuberculosis Infection” (J Med Chem, 2016).
# The source made the active and inactive calls. The calls are words filed in the database; no cut-off is given here.
# Tests used:
# [1] = Selectivity index, ratio of IC50 for african green monkey Vero cells to MIC for clinical isolates of Mycobacterium tuberculosis; type: toxicity; details: read-out: Selectivity Index
# [2] = tested on: Mycobacterium tuberculosis; test: Antimycobacterial activity against Mycobacterium tuberculosis H37Rv infected in BALB/c mouse model assessed as reduction in CFU counts in lungs administered daily via oral gavage for 5 days per week measured after 14 to 28 days post dosage relative to control; type: functional, organism-based
# Summary of the method: (§1)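 Female BALB/c mice, 4-6 weeks old, aerosol-infected with H37Rv (about 10^3 CFU); five mice taken on day 1 for lung implantation CFU. From day 1, 12.5, 25, 50 or 100 mg/kg in 0.5% carboxymethylcellulose by daily oral gavage, 5 days/week. Ethambutol 100 mg/kg as positive control, untreated infected mice as negative, 5 mice per group. Lung homogenates plated on 7H11 selective agar on days 14 and 28.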
# [3] = Mutagenicity in Salmonella typhimurium TA100; type: toxicity; details: salmonella enterica subsp. enterica serovar typhimurium
# [4] = tested on: Mycobacterium tuberculosis; test: Antimycobacterial activity against Mycobacterium tuberculosis H37Rv infected in BALB/c mouse model assessed as reduction in CFU counts in lung at 100 mg/kg administered daily via oral gavage for 5 days per week measured after 28 days post dosage relative to control; type: functional; summary of the method: as §1
# [5] = biological target: T1, Aryl hydrocarbon receptor (Homo sapiens, UniProt P35869); test: Transactivation of AhR (unknown origin) assessed as upregulation of CYP1A2 at 3 to 8 microg/ml; type: ADME
# T1 sequence (P35869 whole entry): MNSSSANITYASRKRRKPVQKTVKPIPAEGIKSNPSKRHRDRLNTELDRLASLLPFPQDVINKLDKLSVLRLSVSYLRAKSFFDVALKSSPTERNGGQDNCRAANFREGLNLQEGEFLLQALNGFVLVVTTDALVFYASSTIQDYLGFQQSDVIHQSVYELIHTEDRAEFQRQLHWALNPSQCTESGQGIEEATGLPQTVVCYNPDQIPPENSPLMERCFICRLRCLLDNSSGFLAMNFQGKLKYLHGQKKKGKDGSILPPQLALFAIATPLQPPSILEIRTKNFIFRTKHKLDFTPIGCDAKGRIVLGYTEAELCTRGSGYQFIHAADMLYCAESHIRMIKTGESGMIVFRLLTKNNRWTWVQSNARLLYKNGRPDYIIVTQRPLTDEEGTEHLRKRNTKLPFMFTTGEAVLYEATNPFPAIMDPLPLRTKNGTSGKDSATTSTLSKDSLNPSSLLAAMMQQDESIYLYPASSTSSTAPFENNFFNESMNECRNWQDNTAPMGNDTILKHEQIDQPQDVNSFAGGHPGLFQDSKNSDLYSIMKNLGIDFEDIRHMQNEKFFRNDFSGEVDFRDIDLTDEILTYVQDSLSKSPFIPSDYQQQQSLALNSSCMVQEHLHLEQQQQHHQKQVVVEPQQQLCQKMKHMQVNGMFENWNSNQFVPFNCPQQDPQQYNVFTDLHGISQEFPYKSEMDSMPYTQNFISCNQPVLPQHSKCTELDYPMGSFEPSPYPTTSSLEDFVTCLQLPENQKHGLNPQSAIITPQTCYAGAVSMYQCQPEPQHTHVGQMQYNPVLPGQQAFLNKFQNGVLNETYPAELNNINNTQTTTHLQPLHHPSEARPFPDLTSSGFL
# Summary of the method: (§2)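 Nuclear receptor reporter-gene induction assay, with reporters coupled to PXR, CAR or AhR. Compound was tested at 0.1–1, 3 and 8 μg/mL. Positive controls were rifampin for PXR, CITCO for CAR and 3-methylcholanthrene for AhR.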
# [6] = Stability in dog hepatocytes assessed as compound remaining at 1 uM after 2 hrs; type: ADME, cell-based, Canis lupus familiaris, Hepatocyte; details: read-out: Stability
# Summary of the method: (§3)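 Hepatocytes from human, mouse, rat or dog incubated with 1 μM starting concentration for 2 h; percent of parent compound remaining.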
# [7] = biological target: T2, Nuclear receptor subfamily 1 group I member 3 (Homo sapiens, UniProt Q14994); test: Transactivation of CAR (unknown origin) assessed as upregulation of CYP2B6 at 0.1 to 1 microg/ml; type: ADME; summary of the method: as §2
# T2 sequence (Q14994 whole entry): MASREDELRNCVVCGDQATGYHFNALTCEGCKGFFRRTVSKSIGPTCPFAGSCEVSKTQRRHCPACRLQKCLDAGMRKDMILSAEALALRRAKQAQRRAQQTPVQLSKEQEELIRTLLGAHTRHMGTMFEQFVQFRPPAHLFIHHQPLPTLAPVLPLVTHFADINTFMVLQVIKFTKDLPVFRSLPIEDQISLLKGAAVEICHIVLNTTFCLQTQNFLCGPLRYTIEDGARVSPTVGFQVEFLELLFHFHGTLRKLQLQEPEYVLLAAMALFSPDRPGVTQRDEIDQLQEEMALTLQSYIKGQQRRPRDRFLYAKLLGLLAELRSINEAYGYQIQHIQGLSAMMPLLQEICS
# Cytochrome P450 2D6 = Cytochrome P450 2D6 (Homo sapiens, UniProt P10635); test: Inhibition of CYP2D6 (unknown origin); type: ADME
# Chain of Cytochrome P450 2D6 (P10635 whole entry): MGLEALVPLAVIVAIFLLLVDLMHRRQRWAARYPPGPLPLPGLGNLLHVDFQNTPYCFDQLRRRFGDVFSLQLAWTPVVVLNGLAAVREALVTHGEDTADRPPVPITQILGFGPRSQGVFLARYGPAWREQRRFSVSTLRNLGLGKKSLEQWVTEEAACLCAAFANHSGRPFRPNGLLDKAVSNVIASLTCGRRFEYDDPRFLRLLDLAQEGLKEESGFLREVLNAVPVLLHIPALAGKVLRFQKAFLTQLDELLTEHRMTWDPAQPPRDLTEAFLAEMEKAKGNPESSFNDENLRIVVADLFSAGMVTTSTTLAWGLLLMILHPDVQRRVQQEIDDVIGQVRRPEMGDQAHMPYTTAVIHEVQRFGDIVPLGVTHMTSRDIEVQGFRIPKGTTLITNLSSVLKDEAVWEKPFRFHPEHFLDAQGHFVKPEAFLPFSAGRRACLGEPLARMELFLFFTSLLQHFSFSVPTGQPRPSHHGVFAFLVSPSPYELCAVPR
# [8] = Mean residence time (last) in BALB/c mouse plasma at 100 mg/kg administered via oral gavage by LC-MS analysis; type: ADME, organism-based
# Summary of the method: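 Female BALB/c mice (20 g), single oral gavage dose of 100 mg/kg. Cardiac blood and lungs taken at 0, 0.25, 0.5, 1, 2, 4, 8 and 24 h (n = 3 per time point). Plasma separated by centrifugation; lungs bead-beaten in water and supernatant recovered. Drug quantified by LC-MS/MS against an indole-2-carboxamide internal standard. Parameters derived by noncompartmental analysis.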
# [9] = Stability in rat hepatocytes assessed as compound remaining at 1 uM after 2 hrs; type: ADME, cell-based, Hepatocyte; details: read-out: Stability; summary of the method: as §3
# [10] = biological target: T2, Nuclear receptor subfamily 1 group I member 3; test: Transactivation of CAR (unknown origin) assessed as upregulation of CYP2B6 at 3 to 8 microg/ml; type: ADME; summary of the method: as §2
# [11] = Mutagenicity in Salmonella typhimurium TA98 assessed as increase in ratio of revertant colonies at 5000 microg/plate in presence of S9 liver fraction relative to control; type: toxicity, subcellular; details: salmonella enterica subsp. enterica serovar typhimurium
# Summary of the method: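 Bacterial reverse mutation test in S. typhimurium TA98 with S9 liver fraction, at 500 and 5000 μg/plate. Revertant colony count expressed as a ratio to the DMSO solvent control; 2-aminoanthracene as positive control.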
# [12] = biological target: Voltage-gated inwardly rectifying potassium channel KCNH2 (Homo sapiens, UniProt Q12809); test: Inhibition of human ERG
# Chain of Voltage-gated inwardly rectifying potassium channel KCNH2 (Q12809 whole entry): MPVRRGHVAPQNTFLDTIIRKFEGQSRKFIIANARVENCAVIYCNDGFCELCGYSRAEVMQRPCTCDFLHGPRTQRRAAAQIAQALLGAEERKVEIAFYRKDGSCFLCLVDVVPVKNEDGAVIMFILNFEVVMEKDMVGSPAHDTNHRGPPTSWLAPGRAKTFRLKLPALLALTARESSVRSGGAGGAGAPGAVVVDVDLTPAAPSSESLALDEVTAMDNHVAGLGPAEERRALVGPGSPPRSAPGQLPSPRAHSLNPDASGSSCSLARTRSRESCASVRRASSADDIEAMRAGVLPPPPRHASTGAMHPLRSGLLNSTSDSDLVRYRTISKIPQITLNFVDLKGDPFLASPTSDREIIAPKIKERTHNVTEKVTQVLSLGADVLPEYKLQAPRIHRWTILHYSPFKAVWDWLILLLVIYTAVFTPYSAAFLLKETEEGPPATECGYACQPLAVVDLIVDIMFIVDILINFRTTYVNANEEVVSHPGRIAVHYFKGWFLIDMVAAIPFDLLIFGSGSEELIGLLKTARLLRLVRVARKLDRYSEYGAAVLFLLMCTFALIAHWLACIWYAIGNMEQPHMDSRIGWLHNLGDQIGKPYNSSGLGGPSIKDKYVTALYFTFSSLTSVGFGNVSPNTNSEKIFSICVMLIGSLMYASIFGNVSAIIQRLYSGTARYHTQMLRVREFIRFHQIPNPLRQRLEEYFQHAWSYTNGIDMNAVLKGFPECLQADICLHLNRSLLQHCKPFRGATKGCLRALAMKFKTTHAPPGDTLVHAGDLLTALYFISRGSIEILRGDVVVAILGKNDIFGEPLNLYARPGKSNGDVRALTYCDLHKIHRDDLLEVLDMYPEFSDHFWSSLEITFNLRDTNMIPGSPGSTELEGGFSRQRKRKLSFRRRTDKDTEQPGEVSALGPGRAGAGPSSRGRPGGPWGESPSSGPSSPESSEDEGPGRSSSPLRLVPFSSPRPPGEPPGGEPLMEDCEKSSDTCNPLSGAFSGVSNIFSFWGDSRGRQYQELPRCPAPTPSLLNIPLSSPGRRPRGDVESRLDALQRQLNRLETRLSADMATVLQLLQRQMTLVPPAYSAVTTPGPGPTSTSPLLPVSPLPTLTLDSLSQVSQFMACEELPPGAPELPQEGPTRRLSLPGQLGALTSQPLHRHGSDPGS
# [13] = biological target: T1, Aryl hydrocarbon receptor; test: Transactivation of AhR (unknown origin) assessed as upregulation of CYP1A2 at 0.1 to 1 microg/ml; type: ADME; summary of the method: as §2
# [14] = tested on: Mycobacterium tuberculosis; test: Antimycobacterial activity against Mycobacterium tuberculosis H37Rv infected in BALB/c mouse model assessed as protection against mouse mortality at 12.5 to 100 mg/kg administered daily via oral gavage for 5 days per week measured after 14 to 28 days post dosage; type: functional, organism-based
# [15] = tested on: Mycobacterium tuberculosis; test: Antimycobacterial activity against Mycobacterium tuberculosis H37Rv assessed as growth inhibition at 0.5 times MIC after 7 to 14 days in presence of 0.0313 times MIC of rifampin by alamar blue assay based Bliss synergy model analysis; type: functional
# Summary of the method: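 Checkerboard of 2-fold dilutions, 4.0 to 0.0313 × MIC of each drug combined with rifampin. M. tuberculosis H37Rv at 1 × 10^4 CFU per well in 200 μL. Single-drug, blank and full-growth controls included. alamarBlue read-out, percent inhibition calculated. Bliss independence applied to wells below 1 × MIC; Δfaxy > 0 taken as synergy, < 0 as antagonism.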
compound,measurement,setting,value
C[C@@H]1[C@H]2C[C@@H](C[C@H]1NC(=O)c1cc3c(F)cc(F)cc3[nH]1)C2(C)C,selectivity ratio,[1],≥ 16000
same,Activity,[2],Dose-dependent effect
same,Activity,[3],Non-Toxic
same,Activity,[4],2.12 log10CFU
same,Activity,[5],Active
same,"remaining at 2 h, 1 µM",[6],18%
same,Activity,[7],Not Active
same,inhibition (INH),Cytochrome P450 2D6,36.6%
same,MRT last,[8],7.28 h
same,"remaining at 2 h, 1 µM",[9],0.7%
same,Activity,[10],Active
same,fold change (FC),[11],2
same,IC50,[12],> 30 µM
same,Activity,[13],Not Active
same,Activity,[14],Active
same,growth inhibition (GI),[15],99.2%
